Test results reported in ChEMBL document CHEMBL4002591 (J Med Chem, 2017).
Active and inactive are the calls of the source. The rule behind the calls is not given here.

Key:
[1] = molecular target: Protein mono-ADP-ribosyltransferase PARP14 (Homo sapiens, UniProt Q460N5); assay: Inhibition of PARP14 (unknown origin)
[2] = molecular target: Poly [ADP-ribose] polymerase 1 (Homo sapiens, UniProt P09874); assay: Inhibition of full length recombinant human N-terminal GST-tagged PARP1 expressed in Baculovirus infected Sf9 cells using TACS-Sapphire as substrate measured after 1 hr by colorimetric assay; conditions: read-out: IC50
Poly [ADP-ribose] polymerase 1, sequence (P09874 whole entry): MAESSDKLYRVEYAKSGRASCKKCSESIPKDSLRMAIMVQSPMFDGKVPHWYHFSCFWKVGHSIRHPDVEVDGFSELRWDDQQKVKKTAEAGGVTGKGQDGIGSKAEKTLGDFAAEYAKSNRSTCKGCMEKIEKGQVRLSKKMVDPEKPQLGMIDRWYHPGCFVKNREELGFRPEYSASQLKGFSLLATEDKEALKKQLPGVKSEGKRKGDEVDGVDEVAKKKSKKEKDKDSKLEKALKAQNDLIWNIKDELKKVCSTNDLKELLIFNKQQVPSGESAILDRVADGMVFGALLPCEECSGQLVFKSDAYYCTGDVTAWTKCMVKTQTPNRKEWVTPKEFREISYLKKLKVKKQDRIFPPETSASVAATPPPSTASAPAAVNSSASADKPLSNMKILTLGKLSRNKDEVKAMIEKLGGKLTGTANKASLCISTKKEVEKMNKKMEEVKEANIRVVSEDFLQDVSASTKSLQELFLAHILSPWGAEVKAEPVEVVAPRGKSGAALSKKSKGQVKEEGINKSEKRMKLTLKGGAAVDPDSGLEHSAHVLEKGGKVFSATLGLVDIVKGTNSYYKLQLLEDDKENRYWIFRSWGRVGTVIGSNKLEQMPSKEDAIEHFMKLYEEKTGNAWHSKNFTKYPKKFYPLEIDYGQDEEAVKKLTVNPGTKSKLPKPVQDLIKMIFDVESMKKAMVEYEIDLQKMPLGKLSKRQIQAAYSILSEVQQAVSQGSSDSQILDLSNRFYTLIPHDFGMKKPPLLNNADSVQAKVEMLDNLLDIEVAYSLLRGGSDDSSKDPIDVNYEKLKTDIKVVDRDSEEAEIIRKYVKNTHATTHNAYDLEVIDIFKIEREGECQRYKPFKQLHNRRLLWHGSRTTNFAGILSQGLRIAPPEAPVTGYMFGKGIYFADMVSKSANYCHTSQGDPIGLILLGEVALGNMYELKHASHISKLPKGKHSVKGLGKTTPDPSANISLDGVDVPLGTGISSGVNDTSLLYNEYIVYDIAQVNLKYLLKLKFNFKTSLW

[3] = molecular target: Protein mono-ADP-ribosyltransferase PARP4 (Homo sapiens, UniProt Q9UKK3); assay: Inhibition of PARP4 (unknown origin)
Protein mono-ADP-ribosyltransferase PARP4, sequence (Q9UKK3 whole entry, the tested form may be a part): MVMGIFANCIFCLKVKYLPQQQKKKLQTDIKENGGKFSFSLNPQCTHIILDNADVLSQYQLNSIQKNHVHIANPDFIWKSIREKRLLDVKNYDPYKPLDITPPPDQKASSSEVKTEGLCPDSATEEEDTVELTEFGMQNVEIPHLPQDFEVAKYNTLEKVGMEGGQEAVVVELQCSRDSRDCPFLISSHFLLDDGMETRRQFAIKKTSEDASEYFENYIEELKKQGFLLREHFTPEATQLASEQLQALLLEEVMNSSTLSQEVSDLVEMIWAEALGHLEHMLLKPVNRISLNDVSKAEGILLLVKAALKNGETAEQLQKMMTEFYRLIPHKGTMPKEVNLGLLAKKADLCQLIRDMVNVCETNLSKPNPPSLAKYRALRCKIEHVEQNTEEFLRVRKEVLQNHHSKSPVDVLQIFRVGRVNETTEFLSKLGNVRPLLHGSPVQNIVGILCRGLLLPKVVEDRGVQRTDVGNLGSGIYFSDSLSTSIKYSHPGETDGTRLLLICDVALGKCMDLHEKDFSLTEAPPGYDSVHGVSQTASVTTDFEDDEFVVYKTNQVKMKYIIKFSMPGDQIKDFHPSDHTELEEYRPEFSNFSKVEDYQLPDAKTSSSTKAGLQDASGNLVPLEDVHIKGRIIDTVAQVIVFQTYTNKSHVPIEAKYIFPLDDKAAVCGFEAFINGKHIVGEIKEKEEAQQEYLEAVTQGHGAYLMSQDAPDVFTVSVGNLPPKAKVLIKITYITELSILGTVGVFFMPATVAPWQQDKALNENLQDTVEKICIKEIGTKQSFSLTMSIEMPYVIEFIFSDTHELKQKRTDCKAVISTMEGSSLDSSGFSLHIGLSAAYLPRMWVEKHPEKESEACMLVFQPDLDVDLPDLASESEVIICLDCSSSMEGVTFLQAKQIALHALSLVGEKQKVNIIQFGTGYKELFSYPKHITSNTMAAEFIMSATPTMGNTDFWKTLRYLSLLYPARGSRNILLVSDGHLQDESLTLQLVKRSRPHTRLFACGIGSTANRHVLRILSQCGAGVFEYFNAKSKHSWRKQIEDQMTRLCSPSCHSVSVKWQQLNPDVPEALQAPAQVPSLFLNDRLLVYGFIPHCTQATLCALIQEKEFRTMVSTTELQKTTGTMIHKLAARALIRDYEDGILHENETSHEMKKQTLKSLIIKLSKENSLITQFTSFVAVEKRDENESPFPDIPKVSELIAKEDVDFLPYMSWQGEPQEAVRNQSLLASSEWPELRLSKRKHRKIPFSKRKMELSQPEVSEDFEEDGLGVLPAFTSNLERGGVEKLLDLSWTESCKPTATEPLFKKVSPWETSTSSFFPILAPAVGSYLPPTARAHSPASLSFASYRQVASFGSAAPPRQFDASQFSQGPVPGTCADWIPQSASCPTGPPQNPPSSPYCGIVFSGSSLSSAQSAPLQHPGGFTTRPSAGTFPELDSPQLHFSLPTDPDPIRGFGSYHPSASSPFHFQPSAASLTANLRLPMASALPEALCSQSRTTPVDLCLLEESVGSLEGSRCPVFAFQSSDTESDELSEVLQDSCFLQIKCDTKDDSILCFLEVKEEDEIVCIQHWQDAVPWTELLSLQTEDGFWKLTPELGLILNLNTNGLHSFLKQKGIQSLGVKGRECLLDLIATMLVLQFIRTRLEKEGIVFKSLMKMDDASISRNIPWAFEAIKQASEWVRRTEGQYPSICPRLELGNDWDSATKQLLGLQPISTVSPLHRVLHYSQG

[4] = molecular target: T1, Poly [ADP-ribose] polymerase tankyrase-1 (Homo sapiens, UniProt O95271); assay: Inhibition of recombinant human N-terminal GST-tagged TNKS1 (1001 to 1327 residues) expressed in baculovirus infected sf9 cells using TACS-Sapphire as substrate measured after 30 mins by colorimetric assay
T1 sequence (O95271 whole entry): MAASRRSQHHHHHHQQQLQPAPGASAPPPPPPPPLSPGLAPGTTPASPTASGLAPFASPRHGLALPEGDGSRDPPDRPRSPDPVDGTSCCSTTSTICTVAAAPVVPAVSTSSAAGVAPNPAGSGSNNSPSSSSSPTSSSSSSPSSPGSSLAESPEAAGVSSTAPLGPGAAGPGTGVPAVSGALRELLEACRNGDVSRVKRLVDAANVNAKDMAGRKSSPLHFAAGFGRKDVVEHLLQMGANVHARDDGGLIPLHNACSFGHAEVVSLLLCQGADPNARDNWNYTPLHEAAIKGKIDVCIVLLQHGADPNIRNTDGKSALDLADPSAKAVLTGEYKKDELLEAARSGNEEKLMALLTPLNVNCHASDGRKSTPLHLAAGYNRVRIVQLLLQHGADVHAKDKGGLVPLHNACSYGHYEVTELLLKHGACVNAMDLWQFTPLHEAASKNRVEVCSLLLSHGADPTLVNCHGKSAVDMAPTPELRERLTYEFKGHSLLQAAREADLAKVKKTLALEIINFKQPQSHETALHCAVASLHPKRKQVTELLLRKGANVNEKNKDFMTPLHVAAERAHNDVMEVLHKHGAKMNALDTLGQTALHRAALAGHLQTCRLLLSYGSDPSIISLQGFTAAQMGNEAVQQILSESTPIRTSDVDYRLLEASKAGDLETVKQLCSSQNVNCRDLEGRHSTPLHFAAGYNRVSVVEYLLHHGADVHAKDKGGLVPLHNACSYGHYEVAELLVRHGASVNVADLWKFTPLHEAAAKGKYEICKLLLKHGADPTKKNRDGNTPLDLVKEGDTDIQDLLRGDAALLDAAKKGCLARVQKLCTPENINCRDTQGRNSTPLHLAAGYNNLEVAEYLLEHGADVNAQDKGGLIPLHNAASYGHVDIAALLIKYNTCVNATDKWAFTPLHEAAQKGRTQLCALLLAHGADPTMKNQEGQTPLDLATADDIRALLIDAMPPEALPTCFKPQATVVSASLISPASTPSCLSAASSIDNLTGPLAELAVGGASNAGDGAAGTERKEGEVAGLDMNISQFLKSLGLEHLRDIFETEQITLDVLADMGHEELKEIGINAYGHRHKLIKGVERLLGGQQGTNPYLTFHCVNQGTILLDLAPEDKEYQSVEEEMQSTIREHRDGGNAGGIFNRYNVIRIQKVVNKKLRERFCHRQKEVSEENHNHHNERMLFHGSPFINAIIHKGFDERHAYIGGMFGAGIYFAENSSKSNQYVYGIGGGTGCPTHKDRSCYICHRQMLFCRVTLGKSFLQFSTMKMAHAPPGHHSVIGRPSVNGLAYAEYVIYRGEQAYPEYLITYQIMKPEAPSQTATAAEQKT

[5] = molecular target: T2, Protein mono-ADP-ribosyltransferase PARP10 (Homo sapiens, UniProt Q53GL7); assay: Inhibition of PARP10 (unknown origin)
T2 sequence (Q53GL7 whole entry): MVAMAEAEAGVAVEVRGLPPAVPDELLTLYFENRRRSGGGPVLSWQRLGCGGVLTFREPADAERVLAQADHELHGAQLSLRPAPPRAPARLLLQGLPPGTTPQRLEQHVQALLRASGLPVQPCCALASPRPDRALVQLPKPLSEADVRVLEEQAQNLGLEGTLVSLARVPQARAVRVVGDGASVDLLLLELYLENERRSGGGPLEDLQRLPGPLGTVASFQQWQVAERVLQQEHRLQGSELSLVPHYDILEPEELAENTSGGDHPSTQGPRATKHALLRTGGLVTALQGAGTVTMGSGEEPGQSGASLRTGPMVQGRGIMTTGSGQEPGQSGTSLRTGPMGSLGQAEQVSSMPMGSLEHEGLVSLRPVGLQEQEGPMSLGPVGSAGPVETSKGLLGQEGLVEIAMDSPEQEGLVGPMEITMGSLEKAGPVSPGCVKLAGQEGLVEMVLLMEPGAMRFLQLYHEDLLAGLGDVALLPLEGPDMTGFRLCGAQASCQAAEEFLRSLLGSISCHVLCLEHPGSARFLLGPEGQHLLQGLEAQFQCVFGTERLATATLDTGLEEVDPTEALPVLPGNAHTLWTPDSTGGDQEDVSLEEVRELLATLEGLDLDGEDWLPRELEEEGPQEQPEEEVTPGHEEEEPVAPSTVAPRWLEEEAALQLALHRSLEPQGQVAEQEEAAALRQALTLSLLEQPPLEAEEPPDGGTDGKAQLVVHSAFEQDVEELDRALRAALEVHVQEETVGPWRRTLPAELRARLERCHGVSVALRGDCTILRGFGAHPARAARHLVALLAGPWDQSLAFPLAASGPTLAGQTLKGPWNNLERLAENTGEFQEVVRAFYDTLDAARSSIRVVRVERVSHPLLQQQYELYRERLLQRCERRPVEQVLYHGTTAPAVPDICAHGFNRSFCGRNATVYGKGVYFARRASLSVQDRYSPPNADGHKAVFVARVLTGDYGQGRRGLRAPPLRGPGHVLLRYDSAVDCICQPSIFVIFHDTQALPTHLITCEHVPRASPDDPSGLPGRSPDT

[6] = test system: HEK293; assay: Cytotoxicity against HEK293 cells by light microscopic analysis; type: cell-based; conditions: human
How it was run: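 Viability of TCF/LEF reporter HEK293 cells was checked by light microscopy during the Wnt-signaling reporter assay.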

[7] = test system: DLD-1; assay: Anti-proliferative activity against human DLD1 cells assessed as inhibition of colony formation at 100 nM measured after 18 days under normal serum condition by trypan blue staining based light microscopic analysis; type: functional, cell-based
How it was run: (§1)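 DLD-1 colony-forming assay under normal serum: 1000 cells/well, with 1.0 µM or 100 nM compound, or a 1% DMSO (v/v) vehicle control. Colonies were counted, n = 3.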

[8] = test system: DLD-1; assay: Anti-proliferative activity against human DLD1 cells assessed as inhibition of colony formation at 1 uM measured after 18 days under normal serum condition by trypan blue staining based light microscopic analysis; type: functional, cell-based; how it was run: as §1

Protein mono-ADP-ribosyltransferase PARP14, sequence (Q460N5 whole entry): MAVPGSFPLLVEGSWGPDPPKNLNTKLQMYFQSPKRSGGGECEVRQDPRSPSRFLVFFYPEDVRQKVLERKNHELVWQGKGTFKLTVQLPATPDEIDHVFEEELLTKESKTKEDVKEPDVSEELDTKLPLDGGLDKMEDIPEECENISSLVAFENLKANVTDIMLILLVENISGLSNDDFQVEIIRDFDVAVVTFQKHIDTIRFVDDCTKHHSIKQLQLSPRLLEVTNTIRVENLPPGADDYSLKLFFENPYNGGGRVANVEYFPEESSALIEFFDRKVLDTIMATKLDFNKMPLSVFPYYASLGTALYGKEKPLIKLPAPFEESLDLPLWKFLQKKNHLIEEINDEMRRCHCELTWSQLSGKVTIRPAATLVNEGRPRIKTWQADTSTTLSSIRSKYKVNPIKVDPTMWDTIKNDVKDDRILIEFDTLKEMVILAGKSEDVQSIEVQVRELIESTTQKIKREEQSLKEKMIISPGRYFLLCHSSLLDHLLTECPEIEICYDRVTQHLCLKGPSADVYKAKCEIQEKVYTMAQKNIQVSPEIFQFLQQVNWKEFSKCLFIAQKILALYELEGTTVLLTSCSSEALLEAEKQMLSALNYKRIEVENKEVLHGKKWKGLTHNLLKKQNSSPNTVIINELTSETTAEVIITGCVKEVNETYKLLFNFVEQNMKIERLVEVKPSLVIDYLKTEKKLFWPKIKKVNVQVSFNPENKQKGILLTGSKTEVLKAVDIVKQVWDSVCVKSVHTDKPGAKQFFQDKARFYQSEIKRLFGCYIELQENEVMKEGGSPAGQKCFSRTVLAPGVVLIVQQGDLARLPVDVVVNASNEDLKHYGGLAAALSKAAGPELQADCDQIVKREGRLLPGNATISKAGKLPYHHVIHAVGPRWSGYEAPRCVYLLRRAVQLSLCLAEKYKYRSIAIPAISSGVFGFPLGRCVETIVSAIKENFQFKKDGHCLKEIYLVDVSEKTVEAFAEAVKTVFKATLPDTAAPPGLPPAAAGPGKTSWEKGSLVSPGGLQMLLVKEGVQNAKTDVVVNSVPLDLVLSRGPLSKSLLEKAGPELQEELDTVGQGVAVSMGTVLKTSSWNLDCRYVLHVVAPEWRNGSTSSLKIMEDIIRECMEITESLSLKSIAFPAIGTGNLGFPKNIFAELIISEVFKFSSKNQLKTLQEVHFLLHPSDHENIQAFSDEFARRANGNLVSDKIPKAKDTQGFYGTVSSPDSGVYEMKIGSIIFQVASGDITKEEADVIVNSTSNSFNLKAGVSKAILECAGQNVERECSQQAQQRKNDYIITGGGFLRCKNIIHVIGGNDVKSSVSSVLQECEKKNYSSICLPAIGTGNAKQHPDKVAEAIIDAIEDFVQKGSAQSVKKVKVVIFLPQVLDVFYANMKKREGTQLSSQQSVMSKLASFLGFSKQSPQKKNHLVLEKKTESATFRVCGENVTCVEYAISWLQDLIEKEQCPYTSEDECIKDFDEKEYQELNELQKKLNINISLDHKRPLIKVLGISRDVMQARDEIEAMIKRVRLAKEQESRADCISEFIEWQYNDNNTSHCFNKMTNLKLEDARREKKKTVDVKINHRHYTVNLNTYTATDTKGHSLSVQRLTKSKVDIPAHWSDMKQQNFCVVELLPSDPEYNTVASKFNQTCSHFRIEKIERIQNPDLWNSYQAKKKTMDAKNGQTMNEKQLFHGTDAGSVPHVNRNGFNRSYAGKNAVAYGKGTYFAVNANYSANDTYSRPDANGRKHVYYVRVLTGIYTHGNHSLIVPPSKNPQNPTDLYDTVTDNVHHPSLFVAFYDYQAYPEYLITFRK

Row | SMILES | IC50 [1] [µM] | IC50 [2] [µM] | IC50 [3] [µM] | IC50 [4] [µM] | IC50 [5] [µM] | Activity [6] | inhibition [7] | inhibition [8]
1 | Cc1cccc2c(=O)[nH]c(CCC(=O)Nc3ccc(C(=O)Nc4cccc5cccnc45)cc3)nc12 | > 100 | 6.5 | 65 | 0.0051 | > 100 | Non-Toxic | Active | Active
2 | O=C(CCc1nc2ccccc2c(=O)[nH]1)Nc1ccc(C(=O)Nc2cccc3cccnc23)cc1 | > 100 | 8.2 | 69 | 0.0091 | > 100 | Non-Toxic | Active | Active
